Rpn11 inh – inhibitors of human proteasome Rpn11 | O00487 | human 26S proteasome, Ub4-pepOG fluorescence polarization; 20S core pre-blocked with epoxomicin | inhibition, % at 20 µM | 360,000 compounds, 0.59% hits;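 active = inhibition at 20 µM, scaled to each plate's controls, above about 33%, limit read from the data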
Target sequence (O00487 whole entry, looked up): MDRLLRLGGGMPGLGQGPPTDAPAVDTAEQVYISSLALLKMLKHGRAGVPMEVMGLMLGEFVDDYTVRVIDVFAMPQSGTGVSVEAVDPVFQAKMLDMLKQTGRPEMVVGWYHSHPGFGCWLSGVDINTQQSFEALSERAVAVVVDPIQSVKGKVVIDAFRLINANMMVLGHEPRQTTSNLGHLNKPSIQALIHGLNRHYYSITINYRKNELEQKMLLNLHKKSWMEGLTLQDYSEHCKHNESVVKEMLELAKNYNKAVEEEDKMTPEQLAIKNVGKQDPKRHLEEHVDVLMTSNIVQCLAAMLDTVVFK
Xi reactivation – X-chromosome reactivation activator; XiGFP mouse fibroblasts, % GFP-positive cells imaging, 3 d; cells co-treated with 5-aza-dC sensitizer; scaled so ellipticine positive control = 100%; activation, % at 7.58 µM; 360,000 compounds, 0.055% hits;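 active = mean normalized replicate activation at least 10% and every replicate at or above 10%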;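 note: 0% = median of on-plate neutral control wells and 100% = ellipticine 6 µM median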
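material = 68-5-11 XiGFP fibroblast line | medium = DMEM plus 5-aza-dC sensitizer | schedule = 3 days compound exposure | benchmarks = positive control ellipticine, 6 µM final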
CSN deneddyl inh – blocks human CSN-mediated cullin deneddylation | Q92905 | Purified CSN, SCF-Nedd8-OG deneddylation, fluorescence polarization | inhibition, % at 12.5 µM | 360,000 compounds, 0.38% hits | AID 651999;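 active = pattern-corrected inhibition above about 35%, with an unprinted fluorescence ratio check between 0.5 and 1.5, limit read from the data, passing the limit was not always enough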;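 note: 0% = enzyme with substrate and 100% = substrate without enzyme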
Target sequence (Q92905 whole entry, looked up, one chain of several): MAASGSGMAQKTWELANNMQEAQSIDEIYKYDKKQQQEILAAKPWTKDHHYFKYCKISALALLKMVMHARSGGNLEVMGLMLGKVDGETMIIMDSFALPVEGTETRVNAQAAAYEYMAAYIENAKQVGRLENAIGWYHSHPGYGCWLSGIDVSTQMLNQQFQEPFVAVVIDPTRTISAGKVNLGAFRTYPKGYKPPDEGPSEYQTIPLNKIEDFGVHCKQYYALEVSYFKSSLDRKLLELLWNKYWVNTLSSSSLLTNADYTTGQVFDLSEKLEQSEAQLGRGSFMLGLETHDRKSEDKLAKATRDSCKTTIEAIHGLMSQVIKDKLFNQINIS
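Assay system: HEK293T-derived human Csn5 enzyme; quantity: 0.24 nM enzyme; medium: Tris/NaCl/DTT buffer, pH 7.5; also added: substrate SCFSkp2-Nedd8OG, 10 nM; doses: 12.5 µM compound; schedule: 90 min reaction at room temperature; signal: FP; read-out: % inhibition of substrate cleavage by Csn5; benchmarks: substrate-only high control, full reaction low control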
TPT1 inhibitor – blocks Candida albicans tRNA 2'-phosphotransferase. recombinant caTPT1, FP RNA substrate dephosphorylation. inhibition, % at 5 µM. 300,000 compounds, 0.81% hits. AID 1962;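 active = inhibition above the mean of all tested compounds plus 3 SD, set per screening campaign, cut at about 24% in these data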;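 note: plate controls were DMSO alone for no effect and ferristatin control at 100 nM for full effect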
aDG glyco up – alpha-DG glycosylation activation | Pro5-aDG cells, alpha-DG glycosylation AlphaScreen (IIH6); 0% Pro5, 100% B10-LARGE cell signal | activation, % at 10 µM | 360,000 compounds, 0.22% hits | AID 624168;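 active = activation of at least 8% versus controls, or a plate z-score of at least 8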;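 note: Pro5 are CHO cells carrying HIG-tagged alpha-DG that lacks glycosylation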
HNF4A DNA FP – change in binding of human HNF4 alpha to DNA; HNF4a-FITC DNA binding, fluorescence polarization, 1 h; activity change, % at 10 µM; P41235; 360,000 compounds, 0.3% hits; AID 1224865; in the data active = activity change above about 30%, passing the limit was not always enough
aDG glyco conf – alpha-DG glycosylation activation, confirmation | shares compounds with aDG glyco up | Pro5-aDG cells, IIH6 AlphaLISA; scaled to LARGE-overexpressing B10 cells as 100% | activation, % at 10 µM (by protocol) | 600 compounds, 17% hits | AID 651671;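 active = activation of at least 7% in one or more replicates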;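 note: cells exposed to compound for two days before detection; 0% = DMSO-treated Pro5 cells and 100% = DMSO-treated B10-LARGE cells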
Active calls of the source: *; . = no result shown. This is a sample that favours compounds with a hit; in the whole collection about 1.3% have one here.

SMILES	Rpn11 inh	Xi reactivation	CSN deneddyl inh	TPT1 inhibitor	aDG glyco up	HNF4A DNA FP	aDG glyco conf
NNc1nnc2c3cc(F)ccc3n(Cc3ccccc3)c2n1	-6	0	-1	4	5.1*	3	0
Cc1ccc(S(=O)(=O)N(C)C[C@H]2Oc3c(NC(=O)c4nc5ccccc5s4)cccc3C(=O)N([C@@H](C)CO)C[C@@H]2C)cc1	.	-1	.	.	.	.	.
COc1cc2ccccc2cc1C(=O)Nc1nccs1	-7	0	6	-5	4.0*	4	-1
COc1cccc(NC(=O)N2C[C@@H](O)COC[C@@H]3O[C@@H](CC(=O)NCCCN4CCOCC4)CC[C@H]32)c1	.	0	.	.	.	.	.
C[C@@H]1CN([C@@H](C)CO)C(=O)c2cc(NC(=O)CCC(F)(F)F)ccc2O[C@@H]1CN(C)Cc1ccc(Oc2ccccc2)cc1	.	1	.	.	.	.	.
C[C@@H]1CN([C@H](C)CO)C(=O)CCCn2cc(nn2)CO[C@H]1CN(C)Cc1ccc(C(=O)Nc2ccccc2N)cc1	.	-1	.	.	.	.	.
C[C@@H]1CN([C@H](C)CO)C(=O)Cc2cc(NC(=O)C3CCCCC3)ccc2O[C@@H]1CN(C)S(=O)(=O)c1ccc(F)cc1	.	0	.	.	.	.	.
Fc1cc(Cl)ccc1NC(=S)NCCN1CCOCC1	-10	0	-4	2	5.3*	-4	-1
O=C(NC1CCCC1)N1CC2(C1)[C@H](c1ccccc1)[C@H](CO)N2S(=O)(=O)Cc1ccccc1	.	0	.	.	.	.	.
CCNC(=O)N(CC)C[C@H]1N[C@@](C)(C(=O)OC)[C@H]2C(=O)N(Cc3ccccc3)C(=O)[C@@H]12	0	0	-1	.	7.1*	-2	-1
CNc1nc(-c2c(C)n(C)c3ccc(OC)cc23)cs1	10	0	2	-1	3.0*	0	4
Clc1cc(Cl)c2nc(N3CCCCC3)sc2c1	1	.	3	-2	0	-2	.
CO[C@@H]1CN(C)C(=O)c2cc(NS(=O)(=O)c3ccccc3C)ccc2OC[C@H](C)N(S(C)(=O)=O)C[C@H]1C	.	0	.	.	.	.	.
Cc1ccccc1NC(=O)c1ccc(F)c(S(=O)(=O)N2CCN(c3ccccn3)CC2)c1	1	.	-2	-1	1	-3	.
Cc1c(C(=O)NCc2cccc(Cl)c2)sc(=O)n1Cc1cccc(F)c1	-2	0	-6	.	6.8*	1	0
Cc1cccc(C)c1NC(=O)C(c1ccncc1)N1CCN(C)CC1 (stereo unspecified)	.	0	-2	.	9.8*	1	0
CCCC[n+]1ccn(C2=C([O-])c3ccccc3C(=O)/C2=N\S(=O)(=O)c2ccc(Br)cc2)c1	1	0	-8	0	11*	0	13*
NC(=S)NN=C(c1ccc(Br)cc1)C1CC1	-1	0	2	.	5.7*	-1	1
CNC[C@@H]1Oc2ccc(N)cc2CC(=O)N(C)C[C@@H]1C	.	0	.	.	.	.	.
CC(C)(C)c1ccc(-n2ncc3c2CCCC3NC(=O)C2(C(N)=O)CC2)cc1 (stereo unspecified)	-28	0	1	-1	9.6*	-4	2
O=C(O)COc1ccccc1/C=C1\SC(=S)N(/N=C/c2ccccc2O)C1=O	3	0	13	2	0	5	.
CCc1nc(CN2CCCC(C(=O)c3ccc4c5c(cccc35)CC4)C2)c(C)[nH]1 (stereo unspecified)	10	0	3	-1	7.3*	5	-1
CCOC(=O)c1cc(-c2ccc(F)cc2)n(CCC(=O)NC2CCN(Cc3ccccc3)CC2)c1C	-3	0	0	0	8.4*	0	3.5*
CC(=O)c1ccc(N2CCN(C(=O)Nc3ccc(C(C)C)cc3)CC2)cc1	0	0	-2	-1	7.4*	-1	6.8*
N#CCC(=O)Nc1ccc(C(=O)OCC(=O)N=c2sccn2Cc2ccccc2Cl)cc1	31	0	19	13	5.4*	13	1
SMILES	Rpn11 inh	Xi reactivation	CSN deneddyl inh	TPT1 inhibitor	aDG glyco up	HNF4A DNA FP	aDG glyco conf
O=C(NCC[C@H]1CC[C@@H](NS(=O)(=O)c2cccc(F)c2)[C@H](CO)O1)C1CCC1	.	-1	.	.	.	.	.
CC(=O)Nc1cc(-c2cccc(C(=O)NCCN(C)C)c2)cn2c(-c3ccc(C(C)=O)cc3)cnc12	-3	0	4	.	0	3	.
COCC(=O)Nc1ccc2c(c1)[C@@H]1C[C@@H](CC(=O)O)O[C@H](CO)[C@@H]1O2	.	0	.	.	.	.	.
Cc1cccc(OCC(=O)Nc2cc(S(=O)(=O)N3CCOCC3)ccc2N2CCCC2)c1C	7	0	1	1	7.4*	-1	0
O=C(COC(=O)CN1C(=O)C2CCCCC2C1=O)Nc1c(Cl)cccc1Cl (stereo unspecified)	0	0	-3	.	4.4*	-3	1
O=C(CNC(=O)c1ccccc1Cl)N/N=C/c1ccc([N+](=O)[O-])s1	4	0	9	0	12*	6	6.5*
Cc1cc(OC(=O)c2c(C)cc(OC(=O)c3c(C)cc(O)cc3O)cc2O)cc(O)c1C(=O)O	4	.	6	1	6.1*	-4	0
COc1cc(-c2nnc(COc3ccc(Cl)cc3C)o2)cc(OC)c1OC	-11	.	-2	1	6.8*	4	1
C/C(=N/Nc1nc(C)cc(C)n1)c1ccc(Br)cc1	4	0	3	-2	2.2*	1	2
CO[C@H](CN(C)Cc1nccs1)[C@@H](C)CN([C@@H](C)CO)S(=O)(=O)c1ccc(C)cc1	.	0	.	.	.	.	.
CCCCOc1ccc(C(=O)NCC(=O)NCc2ccccn2)cc1	-7	0	6	-4	7.3*	9	0
CCOC(=O)CN(C(=O)CSc1nnc(CNc2ccc(F)cc2)n1CC)c1ccc(F)cc1	-1	.	3	2	5.2*	2	0
COc1cc(C2c3sc(=O)[nH]c3SC3C(=O)N(c4ccc(Br)cc4)C(=O)C32)ccc1O (stereo unspecified)	5	0	1	0	0	-1	.
CN1CC2(Cc3c1ccc1ccccc31)C(=O)OC(C)(C)OC2=O	-2	.	2	-5	6.4*	-3	-1
O=C(NCCN1CCCC1)[C@H]1[C@H](CO)[C@H]2Cn3c(cccc3=O)[C@@H]1N2C(=O)NC1CCCC1	.	0	.	.	.	.	.

High-throughput results deposited in PubChem BioAssay by several laboratories.
